“And” between values parts separate entries of the source, which are not always exact repeats. Equal values may be shown once.
Legend:
[1] = species: Canis familiaris; test: In vitro electrophysiological evaluation in canine cardiac Purkinje fibres reported as % change for action potential duration at 0.1-100 uM concentration range; format: functional, Canis lupus familiaris, Purkinje fiber
Outline: (§1)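 Canine cardiac Purkinje fibres, intracellular microelectrode recording, paced at a basic cycle length of 1 s. APD95 and Vmax read simultaneously. Compound: 10 mM stock in deionized water, diluted into Tyrode's solution, tested over the stated concentration range. Each fibre used once as its own control. Result is % change from control, given at 10 µM or as the maximum with its concentration. M = <10% decrease or an increase in Vmax.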

[2] = species: Canis familiaris; test: In vitro electrophysiological evaluation in canine cardiac Purkinje fibres reported as % change for action potential duration at 0.1-10 uM concentration range; format: functional, Canis lupus familiaris, Purkinje fiber; outline: as §1
[3] = species: Canis familiaris; test: In vitro electrophysiological evaluation in canine cardiac Purkinje fibres reported as percent change Vmax concentration range of 0.1-10 uM; Minimal (<IO%increase or a decrease in CT); format: functional; conditions: Canis lupus familiaris; Purkinje fiber; outline: as §1
[4] = species: Canis familiaris; test: In vitro electrophysiological evaluation in canine cardiac Purkinje fibres reported as maximum percent change Vmax concentration range of 0.1-100 uM; format: functional; conditions: Canis lupus familiaris; Purkinje fiber; outline: as §1
[5] = species: Canis familiaris; test: In vitro electrophysiological evaluation in canine cardiac Purkinje fibres reported as maximum percent change Vmax concentration range of 0.1-10 uM; Minimal (<IO%increase or a decrease in CT); format: functional; conditions: Canis lupus familiaris; Purkinje fiber; outline: as §1
[6] = species: Canis familiaris; test: In vitro electrophysiological activity in canine cardiac Purkinje fibres given as maximum % change for action potential duration at 0.1-10 uM concentration; format: functional, Canis lupus familiaris, Purkinje fiber
Outline: (§2)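 Canine cardiac Purkinje fibres, intracellular recording at 1 s basic cycle length, over cumulative concentration ranges. Compound 10 mM stock in deionized water diluted into Tyrode's. Each fibre used once as its own control. Value is the maximum % change from control in APD at 95% repolarization, with the concentration where it occurred; both values given if a biphasic response (>20% reversal) occurred.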

[7] = species: Canis familiaris; test: In vitro electrophysiological evaluation in canine cardiac Purkinje fibres reported as percent change Vmax concentration range of 0.1-100 uM; Minimal (<IO%increase or a decrease in CT); format: functional; conditions: Canis lupus familiaris; Purkinje fiber; outline: as §1
[8] = species: Canis familiaris; test: In vitro electrophysiological activity in canine cardiac Purkinje fibres given as maximum % change for action potential duration at 0.1-100 uM concentration; format: functional, Canis lupus familiaris, Purkinje fiber; outline: as §2
[9] = species: Canis familiaris; test: (§3) In vitro electrophysiological activity in canine cardiac occurred is 100 uM; format: functional, Canis lupus familiaris, Heart
[10] = species: Canis familiaris; test: In vitro electrophysiological evaluation in canine cardiac Purkinje fibres reported as % change for action potential duration at 10 uM at 1-100 uM concentration range; format: functional, Canis lupus familiaris, Purkinje fiber; outline: as §1
[11] = species: Canis familiaris; test: In vitro electrophysiological evaluation in canine cardiac Purkinje fibres reported as percent change Vmax at 10 uM at concentration range of 1-100 uM; format: functional; conditions: Canis lupus familiaris, Purkinje fiber; outline: as §1
[12] = species: Canis familiaris; test: In vitro electrophysiological evaluation in canine cardiac Purkinje fibres reported as percent change Vmax at 10 uM at concentration range of 1-100 uM; Minimal (<10% decrease or increase in V max).; format: functional; conditions: Canis lupus familiaris, Purkinje fiber; outline: as §1
[13] = species: Canis familiaris; test: In vitro electrophysiological evaluation in canine cardiac ventricular muscle reported as % change for the functional refractory period (FRP) at 10 uM at concentration range of 0.1-100 uM; design: species or system Canis lupus familiaris, Muscle tissue
Outline: (§4)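 Canine right ventricle and papillary muscle strips in oxygenated Tyrode's solution, fitted with stimulating and recording electrodes. The extra-stimulus conduction-interval method was adapted for in vitro use. FRP and CT were read from a conduction-interval curve before and after various compound concentrations, and expressed as percent change from control. Compounds were taken from 10 mM deionized-water stock into Tyrode's. Each strip was used once as its own control.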

[14] = species: Canis familiaris; test: (§5) In vitro electrophysiological evaluation in canine cardiac occurred is 100 uM; format: functional; conditions: Canis lupus familiaris; Heart
[15] = species: Canis familiaris; test: In vitro electrophysiological evaluation in canine cardiac Purkinje fibres reported as maximum percent change Vmax concentration range of 1-100 uM; Minimal (<10% decrease or increase in V max).; format: functional; conditions: Canis lupus familiaris; Purkinje fiber; outline: as §1
[16] = species: Canis familiaris; test: In vitro electrophysiological evaluation in canine cardiac ventricular muscle reported as maximum % change for functional refractory period (FRP) at 0.1-100 uM concentration range; concentration at which it occurred is 100 uM; design: species or system Canis lupus familiaris, Muscle tissue; outline: as §4
[17] = species: Canis familiaris; test: In vitro electrophysiological evaluation in canine cardiac ventricular muscle reported as % change for conduction time(CT) at 10 uM at 0.1-100 uM concentration range; Minimal (<10% decrease or increase in CT).; format: functional, Canis lupus familiaris, Muscle tissue
[18] = species: Canis familiaris; test: In vitro electrophysiological evaluation in canine cardiac Purkinje fibres reported as % change for action potential duration at a concentration of 10 uM; format: functional, Canis lupus familiaris, Purkinje fiber; outline: as §1
[19] = species: Canis familiaris; test: In vitro electrophysiological evaluation in canine cardiac ventricular muscle reported as maximum % change for conduction time(CT) at 0.1-100 uM concentration range; Minimal (<10% decrease or increase in CT).; format: functional, Canis lupus familiaris, Muscle tissue; outline: as §4
[20] = species: Canis familiaris; test: In vitro electrophysiological evaluation in canine cardiac Purkinje fibres reported as % change for action potential duration at 10 uM at 0.1-100 uM concentration range; format: functional, Canis lupus familiaris, Purkinje fiber; outline: as §1
[21] = species: Canis familiaris; test: In vitro electrophysiological activity in canine cardiac occurred is 10 uM; format: functional, Canis lupus familiaris, Heart
[22] = species: Canis familiaris; test: as §5; format: functional; conditions: Canis lupus familiaris; Heart; remark: listed apart in the source
[23] = species: Canis familiaris; test: In vitro electrophysiological evaluation in canine cardiac Purkinje fibres reported as percent change Vmax at 10 uM at concentration range of 0.1-100 uM; Minimal (<10% decrease or increase in V max).; format: functional, organism-based; conditions: Canis lupus familiaris, Purkinje fiber; outline: as §1
[24] = species: Canis familiaris; test: In vitro electrophysiological evaluation in canine cardiac Purkinje fibres reported as percent change Vmax at 10 uM at concentration range of 0.1-100 uM.; format: functional, organism-based; conditions: Canis lupus familiaris, Purkinje fiber; outline: as §1
[25] = species: Canis familiaris; test: In vitro electrophysiological evaluation in canine cardiac ventricular muscle reported as maximum % change for functional refractory period (FRP) at 0.1-100 uM concentration range; concentration at which it occurred is 10 uM; design: species or system Canis lupus familiaris, Muscle tissue; outline: as §4
[26] = species: Canis familiaris; test: In vitro electrophysiological evaluation in canine cardiac ventricular muscle reported as % change for conduction time(CT) at 10 uM at 0.1-10 uM concentration range; Minimal (<10% decrease or increase in CT).; format: functional, Canis lupus familiaris, Muscle tissue
[27] = species: Canis familiaris; test: In vitro electrophysiological evaluation in canine cardiac ventricular muscle reported as % change for the functional refractory period (FRP) at 10 uM at concentration range of 0.1-10 uM; design: species or system Canis lupus familiaris, Muscle tissue; outline: as §4
[28] = species: Canis familiaris; test: In vitro electrophysiological evaluation in canine cardiac ventricular muscle reported as maximum % change for conduction time(CT) at 0.1-10 uM concentration range; Minimal (<10% decrease or increase in CT).; format: functional, Canis lupus familiaris, Muscle tissue; outline: as §4
[29] = species: Canis familiaris; test: In vitro electrophysiological evaluation in canine cardiac ventricular muscle reported as maximum % change for functional refractory period (FRP) at 0.1-10 uM concentration range; concentration at which it occurred is 10 uM; design: species or system Canis lupus familiaris, Muscle tissue; outline: as §4
[30] = species: Canis familiaris; test: In vitro electrophysiological evaluation in canine cardiac Purkinje fibres reported as maximum percent change Vmax concentration range of 0.1-100 uM; Minimal (<10% decrease or increase in V max).; format: functional; conditions: Canis lupus familiaris; Purkinje fiber; outline: as §1
[31] = species: Canis familiaris; test: as §3; format: functional, Canis lupus familiaris, Heart; remark: listed apart in the source
[32] = species: Canis familiaris; test: In vitro electrophysiological evaluation in canine cardiac ventricular muscle reported as maximum % change for functional refractory period (FRP) at 0.1-100 uM concentration range; concentration at which it occurred is 100 uM.; design: species or system Canis lupus familiaris, Muscle tissue; outline: as §4

Structure (SMILES)	APD95 [9]	APD95 [10] [%]	Vmax [12] [%]	FRP [13]	Vmax [14] [%]	Vmax [15] [%]	FRP [16]	CT [17] [%]	APD95 [18] [%]	CT [19] [%]	APD95 [20]	APD95 [21]	Vmax [22]	Vmax [23] [%]	Vmax [30] [%]	further results
CCCCCCC[N+]12CCC(CC1)C(CCc1ccc(Cl)cc1)C2.[Br-] (stereo unspecified)	–	–	–	–	–	–	–	–	–	–	–	–	–	–	–	APD95 [1]: 22%; APD95 [2]: 23%; Vmax [3]: < 10%; Vmax [4]: -58%; Vmax [5]: < 10%; APD95 [6]: 26%; Vmax [7]: < 10%; APD95 [8]: 23%
CCOC(=O)C(CC1C(=O)C2CCN1CC2)C(=O)c1ccc(NS(C)(=O)=O)cc1.Cl (stereo unspecified)	39% and 40%	12	< 10	5% and 9%	-36	< 10	7% and 16%	<10	11	<10	–	–	–	–	–	Vmax [11]: -24%
CCOC(=O)C(CC1C(=O)C2CCN1CC2)C(=O)c1ccc([N+](=O)[O-])cc1.Cl (stereo unspecified)	-12% and 0% and -5%	–	–	22% and 35%	–	–	38%	<10	2	<10	23% and 22%	23% and 22%	-26% and -13% and -18%	< 10	–	Vmax [24]: -12%; FRP [25]: 22%
CC(=O)C(CC1C(=O)C2CCN1CC2)C(=O)c1ccccc1.Cl (stereo unspecified)	-19%	-5	< 10	–	–	–	–	–	-6	–	–	-6%	–	< 10	< 10	CT [26]: <10%; FRP [27]: 14%; CT [28]: <10%; FRP [29]: 20%
CS(=O)(=O)Nc1cc(C(=O)CCC2C(=O)C3CCN2CC3)ccc1Cl.Cl (stereo unspecified)	17%	-3	–	–	-28	< 10	21% and 32% and 15%	<10	-4	<10	–	–	–	< 10	–	APD95 [31]: 21%
CS(=O)(=O)Nc1ccc(C(=O)CCC2C(=O)C3CCN2CC3)cc1.Cl (stereo unspecified)	36% and 18%	5	< 10	18% and 12% and 13%	–	< 10	–	<10	16	<10	-1% and 10%	–	-24%	< 10	< 10	APD [20]: 24%; FRP [32]: 32% and 21% and 24%

From ChEMBL document CHEMBL1123566, “Synthesis and cardiac electrophysiological activity of 2- and 3-[(substituted phenyl)alkyl]quinuclidines. Structure-activity relationships” (1987)
